Source: ChEMBL document CHEMBL3272003, “(-)-3-Isothujone, a small nonnitrogenous molecule with antinociceptive activity in mice” (J Med Chem, 1976)
Calls of active or inactive are those of the source. The rule behind the calls is not given here.

Experiments:
Mus musculus [1] = assay: Toxicity in male white mouse assessed as induction of convulsions at 50 mg/kg, sc; format: organism-based; design: dose 50 mg/kg, route subcutaneous; details: in vivo
Mus musculus [2] = assay: Antinociceptive activity in sc dosed male white mouse by Nilsen test; format: functional
Mus musculus [3] = assay: Toxicity in male white mouse assessed as induction of convulsions<40 mg/kg, sc; format: organism-based; details: in vivo
Mus musculus [4] = assay: Antinociceptive activity in sc dosed male white mouse by hot plate test; format: functional
[5] = Toxicity in sc dosed male white mouse; format: organism-based; details: in vivo
Method in brief: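 LD50 determined in the same male white mouse strain, with the same vehicle and subcutaneous route as the antinociceptive tests. Room temperature was 23 °C. 95% confidence limits were obtained by probit analysis.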

Mus musculus [6] = assay: Antinociceptive activity in male white mouse at 100 mg/kg, sc by hot plate test; format: functional, organism-based; design: dose 100 mg/kg
Method in brief: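 Hot-plate antinociception test in male white mice, run by the standard method, with the compound given subcutaneously. Room temperature was held at 23 °C during testing.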

Mus musculus [7] = assay: Antinociceptive activity in male white mouse at 100 mg/kg, sc by Nilsen test; format: functional, organism-based; design: dose 100 mg/kg
Mus musculus [8] = assay: Toxicity in male white mouse assessed as induction of convulsions at 100 mg/kg, sc; format: organism-based; design: dose 100 mg/kg, route subcutaneous; details: in vivo
Mus musculus [9] = assay: Antinociceptive activity in male white mouse at 20 mg/kg, sc by Nilsen test; format: functional, organism-based; design: dose 20 mg/kg

Compound	ED50 (Mus musculus [2]) [mg/kg]	ED50 (Mus musculus [4]) [mg/kg]	LD50 [5] [mg/kg]	other results
CC(C)[C@]12CC(=O)[C@H](C)[C@H]1C2	14.1	6.5	87.5	Activity (Mus musculus [1]): Toxic; Activity (Mus musculus [3]): Non-toxic
CC(C)[C@]12C[C@@H](O)[C@H](C)[C@H]1C2	–	33.3	–	–
COc1ccc2c3c1O[C@H]1[C@@H](O)C=C[C@H]4[C@@H](C2)N(C)CC[C@@]341.Cl	4.5	7.5	270	–
CN1CC[C@]23c4c5ccc(O)c4O[C@H]2[C@@H](O)C=C[C@H]3[C@H]1C5.CN1CC[C@]23c4c5ccc(O)c4O[C@H]2[C@@H](O)C=C[C@H]3[C@H]1C5.O=S(=O)(O)O	0.8	1.2	–	–
CC(C)[C@]12CC(=O)[C@@H](C)[C@H]1C2	–	–	442	Activity (Mus musculus [6]): Active; Activity (Mus musculus [7]): Active; Activity (Mus musculus [8]): Toxic
CCCCCc1cc(O)c2c(c1)OC(C)(C)[C@@H]1CCC(C)=C[C@@H]21 [DRONABINOL]	–	9.6	–	–
CCCCCc1cc(O)c2c(c1)OC(C)(C)[C@@H]1CC=C(C)CC21 (some centres undefined)	–	8.8	–	Activity (Mus musculus [9]): inactive
CCCCCc1cc(O)c2c(c1)OC(C)(C)C1CC=C(CO)CC21 (centres undefined)	5.4	1.9	–	–
CC1C(=O)C[C@]2(C(C)C)C[C@H]12 (mixture of isomers)	–	16.7	134	–
CCC(=O)C(CC(C)N(C)C)(c1ccccc1)c1ccccc1 (racemic) [METHADONE]	–	0.8	44	–
